Entries after “also recorded” stand apart in the source; their conditions may differ. Values belong to the molecule of their own block, whether it stands above or below them. Where no end group is shown, it is not given here.
How the values were obtained:
MAS = assay: Filamin A phosphorylation in HEK-MAS cells; assay type: cell-based, human
Outline: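 HEK293 cells with doxycycline-inducible (100 ng/mL) myc-tagged MAS were induced 24 h with or without MAS inverse agonist (10 μM), then serum-starved 2 h with inverse agonist or H-89 (10 μM each). They were then treated 1 h with MAS agonist (10 μM) plus H-89; uninduced cells served as controls. Lysates were Western-blotted for pS2152-FLNa, FLNa and GAPDH, and pFLNa/FLNa was given as fold over uninduced. Mean ± SEM, N = 3, unpaired t test.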

Filamin A (Homo sapiens) = Filamin A (Homo sapiens) (UniProt P21333); details: cited from earlier work
Chain of Filamin A (Homo sapiens) (P21333 2-2647): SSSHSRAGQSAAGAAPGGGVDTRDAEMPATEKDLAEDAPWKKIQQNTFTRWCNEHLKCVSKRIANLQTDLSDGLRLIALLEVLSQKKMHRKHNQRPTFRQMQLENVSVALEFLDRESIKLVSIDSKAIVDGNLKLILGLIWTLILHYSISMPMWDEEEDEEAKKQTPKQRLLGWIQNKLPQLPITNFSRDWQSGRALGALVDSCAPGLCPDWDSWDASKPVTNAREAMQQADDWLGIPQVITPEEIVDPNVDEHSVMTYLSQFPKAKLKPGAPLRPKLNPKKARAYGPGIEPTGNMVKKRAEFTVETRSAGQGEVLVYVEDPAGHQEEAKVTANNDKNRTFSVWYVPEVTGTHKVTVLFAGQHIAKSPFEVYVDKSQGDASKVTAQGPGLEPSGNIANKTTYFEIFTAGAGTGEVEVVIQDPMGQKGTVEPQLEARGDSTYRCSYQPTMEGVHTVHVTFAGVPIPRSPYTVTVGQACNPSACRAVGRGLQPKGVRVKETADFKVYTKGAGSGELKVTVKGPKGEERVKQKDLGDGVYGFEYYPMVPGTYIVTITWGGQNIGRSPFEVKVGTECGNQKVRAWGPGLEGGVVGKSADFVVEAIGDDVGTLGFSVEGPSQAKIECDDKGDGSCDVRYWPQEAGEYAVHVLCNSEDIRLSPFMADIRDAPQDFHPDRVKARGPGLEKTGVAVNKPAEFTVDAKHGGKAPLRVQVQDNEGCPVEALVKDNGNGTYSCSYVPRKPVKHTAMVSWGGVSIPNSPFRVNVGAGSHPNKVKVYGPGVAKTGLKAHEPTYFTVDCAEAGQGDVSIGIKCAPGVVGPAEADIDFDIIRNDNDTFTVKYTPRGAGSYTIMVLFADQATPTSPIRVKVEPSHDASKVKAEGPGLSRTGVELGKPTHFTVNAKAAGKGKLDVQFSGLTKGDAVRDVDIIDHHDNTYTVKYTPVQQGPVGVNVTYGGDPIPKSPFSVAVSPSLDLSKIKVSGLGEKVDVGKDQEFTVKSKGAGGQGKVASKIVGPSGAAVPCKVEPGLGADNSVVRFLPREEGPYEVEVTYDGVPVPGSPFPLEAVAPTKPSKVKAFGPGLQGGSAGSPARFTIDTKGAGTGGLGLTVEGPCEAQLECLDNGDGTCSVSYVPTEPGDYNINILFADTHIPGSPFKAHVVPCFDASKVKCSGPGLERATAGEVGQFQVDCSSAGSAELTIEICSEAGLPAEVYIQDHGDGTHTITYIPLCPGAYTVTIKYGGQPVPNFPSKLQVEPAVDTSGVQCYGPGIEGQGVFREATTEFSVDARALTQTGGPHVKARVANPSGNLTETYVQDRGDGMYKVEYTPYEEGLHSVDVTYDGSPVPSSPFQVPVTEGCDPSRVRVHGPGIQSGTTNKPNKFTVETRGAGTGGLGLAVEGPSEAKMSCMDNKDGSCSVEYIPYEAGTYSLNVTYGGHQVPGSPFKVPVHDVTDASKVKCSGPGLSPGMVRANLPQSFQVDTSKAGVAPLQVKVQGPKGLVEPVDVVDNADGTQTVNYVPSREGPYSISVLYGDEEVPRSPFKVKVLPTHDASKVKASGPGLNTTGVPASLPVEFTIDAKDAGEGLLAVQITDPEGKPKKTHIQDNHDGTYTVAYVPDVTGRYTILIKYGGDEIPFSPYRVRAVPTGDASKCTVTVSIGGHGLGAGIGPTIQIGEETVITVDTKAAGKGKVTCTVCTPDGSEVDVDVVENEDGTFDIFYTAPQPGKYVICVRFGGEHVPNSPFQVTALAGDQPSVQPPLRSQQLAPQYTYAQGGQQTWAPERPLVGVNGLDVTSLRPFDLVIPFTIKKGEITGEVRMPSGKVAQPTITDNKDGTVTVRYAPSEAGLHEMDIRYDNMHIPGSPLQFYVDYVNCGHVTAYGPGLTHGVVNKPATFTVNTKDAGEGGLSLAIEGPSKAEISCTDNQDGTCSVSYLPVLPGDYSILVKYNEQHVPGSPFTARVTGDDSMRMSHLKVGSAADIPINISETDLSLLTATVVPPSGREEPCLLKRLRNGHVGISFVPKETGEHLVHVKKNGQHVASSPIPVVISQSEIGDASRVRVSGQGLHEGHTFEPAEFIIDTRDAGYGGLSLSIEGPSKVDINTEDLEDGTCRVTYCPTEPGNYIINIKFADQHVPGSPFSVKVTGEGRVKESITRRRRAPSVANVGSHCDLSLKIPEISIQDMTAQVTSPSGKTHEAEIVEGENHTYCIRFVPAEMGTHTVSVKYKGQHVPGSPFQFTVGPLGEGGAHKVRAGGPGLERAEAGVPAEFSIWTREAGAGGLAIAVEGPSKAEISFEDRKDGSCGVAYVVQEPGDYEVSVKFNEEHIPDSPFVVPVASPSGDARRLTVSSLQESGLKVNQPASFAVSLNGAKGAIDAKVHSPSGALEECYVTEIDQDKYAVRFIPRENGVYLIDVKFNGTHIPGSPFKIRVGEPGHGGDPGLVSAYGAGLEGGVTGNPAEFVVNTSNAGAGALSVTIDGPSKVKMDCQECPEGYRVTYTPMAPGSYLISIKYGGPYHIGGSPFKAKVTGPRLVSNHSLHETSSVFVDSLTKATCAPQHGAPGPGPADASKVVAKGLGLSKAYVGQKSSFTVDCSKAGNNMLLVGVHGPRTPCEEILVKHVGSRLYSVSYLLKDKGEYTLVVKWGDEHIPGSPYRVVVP

[1] = Peptide solubility in ITC buffer; assay type: physicochemical; details: 25 mM sodium phosphate (pH 6.4), 5 mM NaCl, 1 mM DTT
FLNa Ig21 [2] = molecular target: T1, FLNa Ig21 (Homo sapiens, UniProt P21333); assay: Isothermal titration calorimetry; assay type: binding; details: FLNa Ig21, 25 mM sodium phosphate (pH 6.4), 30 °C
T1 sequence (P21333 2236-2329 limits assumed): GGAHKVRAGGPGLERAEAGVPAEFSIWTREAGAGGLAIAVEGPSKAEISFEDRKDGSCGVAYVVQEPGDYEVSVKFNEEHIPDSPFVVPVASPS

FLNa Ig21 [3] = molecular target: T1, FLNa Ig21; assay: 15N HSQC NMR binding to FLNa Ig21; details: 15N-labeled Ig21, Bruker Avance 600 MHz, 30 °C; D3R peptide at 2-fold excess
FLNa Ig19 = assay: 15N HSQC NMR binding to FLNa Ig19; set-up: species or system human; details: 15N-labeled Ig19, Bruker Avance 600 MHz, 30 °C; 2-fold excess of peptide
AT1R = assay: Filamin A phosphorylation in HEK-AT1R cells; assay type: cell-based, rat; details: serum starved 2 h, AngII 1 μM for 1 h, mean of N = 2
Outline: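 HEK293 cells stably expressing HA-tagged rat AT1R were grown to 80–90% confluency and serum-starved 2 h. They were pretreated 30 min with vehicle or candesartan (10 μM), then given vehicle or AngII (1 μM) for 1 h. About 25 μg of M-PER lysate (protease and phosphatase inhibitors) was run on 4–12% SDS-PAGE. Blots were probed for pS2152-FLNa, FLNa and GAPDH by near-IR fluorescence. pFLNa/FLNa was expressed as fold over untreated; mean ± SEM, N = 2, unpaired t test.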

FLNa = details: cited from earlier work
[4] = molecular target: Filamin A Ig21 (Homo sapiens) (UniProt P21333); details: cited from earlier work
[5] = molecular target: Human Filamin A immunoglobulin domain Ig21 (human); assay: ITC

Molecule: C=CCCN1CCC2(CC1)CN(C(=O)c1c(F)cccc1F)c1ccc(Cl)cc12 [AR-inverse agonist]
FLNa phosphorylation induced by constitutive activity of MAS (MAS; 10 μM AR-inverse agonist during induction (24 h) and serum starvation (2 h), N = 3): abolished constitutive FLNa phosphorylation

Molecule: O=S(=O)(NCCNC/C=C/c1ccc(Br)cc1)c1cccc2cnccc12 [H-89]
inhibition of the increase in pFLNa in MAS-expressing cells (MAS; H-89 10 μM, Discussion statement): 60%

Molecule: GPIbα (from UniProt P07359)
Kd (Filamin A (Homo sapiens)): 100 nM

Molecule: KGHTFRSSLSVRLLKFSR [α1D-AR]
solubility of peptide (in words) [1]: limited

HSQC spectral changes / binding to FLNa Ig21 (FLNa Ig21 [3]): binds FLNa Ig19 and Ig21
HSQC spectral changes / binding to FLNa Ig19 (FLNa Ig19): binds FLNa Ig19 and Ig21
Molecule: VRKLSNGRLSTSLKLGPLQPRGV [D3R]
affinity for Ig21 by ITC (in words) (FLNa Ig21 [2]): could not be assessed accurately by ITC because of its lower affinity; also recorded: binds with a lower affinity

Molecule: angiotensin II (DRVYIHPF; Angiotensin-2; UniProt P01019 25-32, looked up) [AngII]
filamin phosphorylation, increase (pFLNa/FLNa) (AT1R): 5 fold

Molecule: lysophosphatidic acid
level of FLNa phosphorylation (FLNa): increase the level of FLNa phosphorylation

Molecule: β7 integrin C-terminal peptide Ct (from UniProt P26010)
Kd [4]: 40000 nM

Kd [5]: 800 nM
B1: AT1R filamin binding motif (FBM) peptide (peptide)
peptide: LGKKFKRYFLQLLKYIPPKA

Kd [5]: 300 nM
B2: MAS filamin binding motif (FBM) peptide (peptide)
peptide: KKKRFKESLKVVLTRAFK

Kd [5]: 800 nM
B3: α1D-adrenoreceptor (α1D-AR) filamin binding motif (FBM) peptide (peptide)
peptide: KGHTFRSSLSVRLLKFSR
